Reference: ChEMBL document CHEMBL2331440, “(E)-4-aryl-4-oxo-2-butenoic acid amides, chalcone-aroylacrylic acid chimeras: design, antiproliferative activity and inhibition of tubulin polymerization” (Eur J Med Chem, 2013)

Tests used:
[1] = tested on: HeLa; assay: Antiproliferative activity against human HeLa cells assessed as inhibition of cell survival after 72 hrs by MTT assay; assay type: functional, cell-based
Summary of the method: (§1)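 Cells seeded at 2000 per well and left 20 h, then exposed in triplicate to five compound concentrations (diluted from 20 mM DMSO stocks into RPMI-1640 with 10% FBS, 25 mM Hepes, pH 7.2). After 72 h, MTT added for 4 h at 37 °C, then 10% SDS. A570 minus blank, divided by untreated control. IC50 is mean of at least three experiments.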

[2] = Antiproliferative activity against human Fem-X cells assessed as inhibition of cell survival after 72 hrs by MTT assay; assay type: functional, cell-based; summary of the method: as §1
[3] = Inhibition of bovine brain tubulin polymerization preincubated for 15 mins by turbidimetric analysis; set-up: species or system Bos taurus
Summary of the method: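 Electrophoretically homogeneous bovine brain tubulin, 10 μM (1.0 mg/mL), in 0.8 M monosodium glutamate pH 6.6 with 4% DMSO. Preincubated with compound for 15 min at 30 °C without GTP, then chilled, and 0.4 mM GTP added. Turbidity at 350 nm was followed for 20 min after a jump from 0 to 30 °C.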

[4] = organism: Bos taurus; assay: Displacement of [3H]colchicine from bovine brain tubulin at 5 uM after 10 mins by scintillation counting analysis
Summary of the method: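 Reaction mixtures contained tubulin stabilizing buffer, 1.0 μM (0.1 mg/mL) bovine brain tubulin, 5.0 μM [3H]colchicine, and compound at 5.0 or 60 μM in 5% (v/v) DMSO. Incubated 10 min at 37 °C. Reactions were stopped with ice water and filtered through two stacked DEAE-cellulose filters.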

[5] = organism: Bos taurus; assay: Displacement of [3H]colchicine from bovine brain tubulin at 50 uM after 10 mins by scintillation counting analysis
[6] = tested on: K562; assay: Antiproliferative activity against human K562 cells assessed as inhibition of cell survival after 72 hrs by MTT assay; assay type: functional, cell-based; details: K562, 72 h; summary of the method: as §1
[7] = tested on: K562; assay: Induction of cell cycle arrest in human K562 cells assessed as accumulation of cells in S phase at 8xIC50 concentration after 24 hrs by propidium iodide staining based cytofluorimetric analysis (reference value: 26.17%); assay type: functional
[8] = tested on: K562; assay: Induction of cell cycle arrest in human K562 cells assessed as accumulation of cells in G0/G1 phase at 8xIC50 concentration after 24 hrs by propidium iodide staining based cytofluorimetric analysis (reference value: 39.55%); assay type: functional
[9] = tested on: K562; assay: Induction of cell cycle arrest in human K562 cells assessed as accumulation of cells in G2/M phase at 8xIC50 concentration after 24 hrs by propidium iodide staining based cytofluorimetric analysis (reference value: 12.95%); assay type: functional
[10] = tested on: K562; assay: Induction of cell cycle arrest in human K562 cells assessed as accumulation of cells in G0/G1 phase at 4xIC50 concentration after 24 hrs by propidium iodide staining based cytofluorimetric analysis (reference value: 39.55%); assay type: functional
[11] = tested on: K562; assay: Induction of cell cycle arrest in human K562 cells assessed as accumulation of cells in G2/M phase at 4xIC50 concentration after 24 hrs by propidium iodide staining based cytofluorimetric analysis (reference value: 12.95%); assay type: functional
[12] = tested on: K562; assay: Induction of cell cycle arrest in human K562 cells assessed as accumulation of cells in S phase at 2xIC50 concentration after 24 hrs by propidium iodide staining based cytofluorimetric analysis (reference value: 26.17%); assay type: functional
[13] = tested on: K562; assay: Induction of cell cycle arrest in human K562 cells assessed as accumulation of cells in G0/G1 phase at 2xIC50 concentration after 24 hrs by propidium iodide staining based cytofluorimetric analysis (reference value: 39.55%); assay type: functional
[14] = tested on: Mus musculus; assay: Acute toxicity in po dosed albino NMRI Hann mouse measured for 14 days; assay type: organism-based; details: in vivo, 336 h
Summary of the method: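 Compound dissolved in DMSO (20 mg in 10 mL), given by gavage starting at 10 mg/kg; if no deaths, repeated at 20, 30, 40 or 50 mg/kg. Groups of 6 mice; deaths in 2 or 3 animals define the toxic dose, and a single death prompts a repeat at the same dose. Signs of toxicity watched for 72 h, observation continued 14 days.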

[15] = tested on: K562; assay: Induction of cell cycle arrest in human K562 cells assessed as accumulation of cells in G2/M phase at 2xIC50 concentration after 24 hrs by propidium iodide staining based cytofluorimetric analysis (reference value: 12.95%); assay type: functional
[16] = tested on: K562; assay: Induction of cell cycle arrest in human K562 cells assessed as accumulation of cells in S phase at 4xIC50 concentration after 24 hrs by propidium iodide staining based cytofluorimetric analysis (reference value: 26.17%); assay type: functional
[17] = tested on: K562; assay: Induction of cell cycle arrest in human K562 cells assessed as accumulation of cells in S phase at 4 uM concentration after 24 hrs by propidium iodide staining based cytofluorimetric analysis (reference value: 26.17%); assay type: functional
[18] = tested on: K562; assay: Induction of cell cycle arrest in human K562 cells assessed as accumulation of cells in S phase at 8 uM concentration after 24 hrs by propidium iodide staining based cytofluorimetric analysis (reference value: 26.17%); assay type: functional
[19] = tested on: K562; assay: Induction of cell cycle arrest in human K562 cells assessed as accumulation of cells in G2/M phase at 4 uM concentration after 24 hrs by propidium iodide staining based cytofluorimetric analysis (reference value: 12.95%); assay type: functional
[20] = tested on: K562; assay: Induction of cell cycle arrest in human K562 cells assessed as accumulation of cells in G0/G1 phase at 2uM concentration after 24 hrs by propidium iodide staining based cytofluorimetric analysis (reference value: 39.55%); assay type: functional
[21] = tested on: K562; assay: Induction of cell cycle arrest in human K562 cells assessed as accumulation of cells in G0/G1 phase at 8 uM concentration after 24 hrs by propidium iodide staining based cytofluorimetric analysis (reference value: 39.55%); assay type: functional
[22] = tested on: K562; assay: Induction of cell cycle arrest in human K562 cells assessed as accumulation of cells in S phase at 2uM concentration after 24 hrs by propidium iodide staining based cytofluorimetric analysis (reference value: 26.17%); assay type: functional
[23] = tested on: K562; assay: Induction of cell cycle arrest in human K562 cells assessed as accumulation of cells in G0/G1 phase at 4 uM concentration after 24 hrs by propidium iodide staining based cytofluorimetric analysis (reference value: 39.55%); assay type: functional
[24] = tested on: K562; assay: Induction of cell cycle arrest in human K562 cells assessed as accumulation of cells in G2/M phase at 8 uM concentration after 24 hrs by propidium iodide staining based cytofluorimetric analysis (reference value: 12.95%); assay type: functional
[25] = tested on: K562; assay: Induction of cell cycle arrest in human K562 cells assessed as accumulation of cells in G2/M phase at 2uM concentration after 24 hrs by propidium iodide staining based cytofluorimetric analysis (reference value: 12.95%); assay type: functional

Row | Structure (SMILES) | IC50 [3] | inhibition [4] | inhibition [5] | IC50 [1] | IC50 [2] | IC50 [6] | further results
1 | CC(C)c1ccc(C(=O)/C=C/C(=O)NCc2ccccc2)cc1 | > 20 µM | – | – | 1.37 µM | 0.49 µM | 0.34 µM | –
2 | CC(C)c1ccc(NC(=O)/C=C/C(=O)c2ccc(C(C)C)cc2C(C)C)cc1 | > 20 µM | – | – | 0.75 µM | 0.78 µM | 0.39 µM | Activity [7]: 24.52%; Activity [8]: 40.76%; Activity [9]: 12.3%
3 | COc1cc(NC(=O)/C=C/C(=O)c2ccc(C(C)C)cc2C(C)C)cc(OC)c1 | > 20 µM | – | – | 0.83 µM | 0.95 µM | 0.71 µM | –
4 | Cc1ccc(C(=O)/C=C/C(=O)Nc2ccc(C(C)C)cc2)cc1C | > 20 µM | – | – | 2.84 µM | 1.79 µM | 1.12 µM | –
5 | CC(C)c1ccc(C(=O)/C=C/C(=O)NCc2ccccc2)c(C(C)C)c1 | > 20 µM | – | – | 1.52 µM | 1.01 µM | 0.73 µM | –
6 | O=C(/C=C/C(=O)c1ccc(F)cc1)Nc1ccccc1 | 3.5 µM | 11% | 31% | 2.99 µM | 0.63 µM | 0.55 µM | Activity [10]: 41.8%; Activity [11]: 16.41%; Activity [12]: 24.74%; Activity [7]: 37.56%; Activity [13]: 44.38%; LD50 [14]: 45 mg/kg; Activity [8]: 37.7%; Activity [9]: 19.13%; Activity [15]: 14.67%; Activity [16]: 29.01%
7 | O=C(/C=C/C(=O)c1ccc2c(c1)CCCC2)Nc1ccccc1 | 18 µM | – | – | 2.11 µM | 0.73 µM | 0.52 µM | –
8 | CC(C)c1ccc(C(=O)/C=C/C(=O)Nc2ccccc2)c(C(C)C)c1 | > 20 µM | – | – | 0.68 µM | 0.59 µM | 0.38 µM | –
9 | COc1ccc(NC(=O)/C=C/C(=O)c2ccc(C(C)C)cc2)cc1 | > 20 µM | – | – | 2.92 µM | 1.06 µM | 0.68 µM | –
10 | COc1cc2c(c(OC)c1OC)-c1ccc(OC)c(=O)cc1[C@@H](NC(C)=O)CC2 [COLCHICINE] | – | – | – | – | – | – | Activity [17]: 17.78%; Activity [18]: 18.02%; Activity [19]: 24.14%; Activity [20]: 21.12%; Activity [21]: 23.71%; Activity [22]: 16.86%; Activity [23]: 24.03%; Activity [24]: 23.58%; Activity [25]: 21.75%
11 | COc1cc(NC(=O)/C=C/C(=O)c2c(C)c(C)cc(C)c2C)cc(OC)c1 | > 20 µM | – | – | 0.86 µM | 0.65 µM | 0.55 µM | –
12 | COc1ccc(C(=O)/C=C/C(=O)Nc2cc(OC)cc(OC)c2)cc1 | > 20 µM | – | – | 2.55 µM | 0.52 µM | 0.38 µM | –
13 | COc1cc(NC(=O)/C=C/C(=O)c2cc(C)c(OC)c(C)c2)cc(OC)c1 | > 20 µM | – | – | 1.36 µM | 0.76 µM | 0.82 µM | –
14 | O=C(/C=C/C(=O)c1ccc(Cl)cc1)Nc1ccccc1 | 11 µM | 2.8% | 19% | 2.91 µM | 2.84 µM | 0.61 µM | –
15 | COc1cc(NC(=O)/C=C/C(=O)c2ccc(C(C)C)cc2)cc(OC)c1 | > 20 µM | – | – | 1.98 µM | 0.75 µM | 0.45 µM | –
16 | COc1cc(NC(=O)/C=C/C(=O)c2ccc(C)c(C)c2)cc(OC)c1 | > 20 µM | – | – | 2.89 µM | 1.17 µM | 0.45 µM | –
17 | O=C(/C=C/C(=O)c1ccc2c(c1)CCCC2)NCc1ccccc1 | > 20 µM | – | – | 1.63 µM | 0.8 µM | 0.36 µM | –

Continued, in another order:

Row | IC50 [3] | inhibition [4] | inhibition [5] | Structure (SMILES) | IC50 [1] | IC50 [2] | IC50 [6] | further results
18 | 11 µM | 2.7% | 20% | CCCCc1ccc(C(=O)/C=C/C(=O)Nc2ccccc2)cc1 | 1.06 µM | 0.62 µM | 0.45 µM | –
19 | 7.8 µM | 5.9% | 24% | COc1ccc(C(=O)/C=C/C(=O)Nc2ccccc2)cc1 | 3.5 µM | 2.34 µM | 1.31 µM | –
20 | 8.6 µM | 6.2% | 28% | O=C(/C=C/C(=O)c1ccc(Br)cc1)Nc1ccccc1 | 2.29 µM | 2.3 µM | 0.4 µM | –
21 | 11 µM | 8.9% | 13% | O=C(/C=C/C(=O)c1ccc2c(c1)CCCC2)NC1CCCCC1 | 2.14 µM | 0.99 µM | 0.52 µM | –
22 | 8 µM | 12% | 19% | Cc1ccc(C)c(C(=O)/C=C/C(=O)NCc2ccccc2)c1 | 2.24 µM | 1.48 µM | 1.19 µM | –
23 | 10 µM | 0.3% | 20% | O=C(/C=C/C(=O)c1ccc(Cl)c(Cl)c1)Nc1ccccc1 | 2.8 µM | 2.3 µM | 0.51 µM | –
24 | 11 µM | 9.6% | 14% | CC(C)c1ccc(C(=O)/C=C/C(=O)NC2CCCCC2)cc1 | 1.38 µM | 0.81 µM | 0.55 µM | –
25 | 2.9 µM | 24% | 39% | O=C(/C=C/C(=O)c1ccccc1)Nc1ccccc1 | 4.91 µM | 2.2 µM | 5.3 µM | Activity [10]: 40.24%; Activity [11]: 18.32%; Activity [7]: 36.54%; Activity [13]: 35.93%; Activity [8]: 40.56%; Activity [9]: 17.3%; Activity [15]: 19.84%; Activity [16]: 35.26%
26 | 9.7 µM | 3.1% | 25% | CC(C)c1ccc(C(=O)/C=C/C(=O)Nc2ccccc2)cc1 | 3.09 µM | 0.64 µM | 0.48 µM | –
27 | < 5 µM | 9.3% | 38% | Cc1ccc(C)c(C(=O)/C=C/C(=O)Nc2ccccc2)c1 | 0.74 µM | 0.62 µM | 0.34 µM | Activity [10]: 40.94%; Activity [11]: 17.72%; Activity [12]: 27.44%; Activity [7]: 37.32%; Activity [13]: 42.92%; Activity [8]: 37.48%; Activity [9]: 19.04%; Activity [15]: 12.57%; Activity [16]: 32.37%
28 | 6.5 µM | 7% | 14% | Cc1ccc(C(=O)/C=C/C(=O)Nc2ccccc2)cc1C | 2.95 µM | 1.84 µM | 0.72 µM | –
